Results on two molecules are retold here after ChEMBL document CHEMBL1140177 (J Med Chem, 2008).

Converted amounts (≈) assume the structure as drawn.

Series [1] deals with Human immunodeficiency virus type 1 reverse transcriptase (Human immunodeficiency virus 1, UniProt Q72547). Nature of the series: Inhibition of wild type HIV1 RT polymerase by SPA.
In series [2] the target is Human immunodeficiency virus type 1 reverse transcriptase (Human immunodeficiency virus 1, UniProt Q72547, K103N). Nature of the series: Inhibition of HIV1 RT polymerase K103N mutant by SPA.
Series [3] addresses Human immunodeficiency virus type 1 reverse transcriptase (Human immunodeficiency virus 1, UniProt Q72547, Y181C). The series can be described thus: Inhibition of HIV1 RT polymerase Y181C mutant by SPA.
In series [4] the test system is Human immunodeficiency virus 1. The series can be described thus: Antiviral activity against wild type HIV1 infected in human MT4 cells after 72 hrs in presence of 10% fetal bovine serum. Type of series: functional. Conditions: Human immunodeficiency virus 1, MT4, 72 h; read-out: CIC95. The procedure, abridged: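 MT-4 human T-lymphoid cells in RPMI 1640 with 10% FBS. CIC95 is the concentration that inhibits viral spread by >95%. Values are either geometric means of two determinations or given with standard deviations for n > 3 or n > 50.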

The test system of series [5] is Human immunodeficiency virus 1. The series can be described thus: Antiviral activity against HIV1 with reverse transcriptase K103N mutant infected in human MT4 cells after 72 hrs in presence of 10% fetal bovine serum. Conditions: Human immunodeficiency virus 1, MT4, 72 h; read-out: CIC95. Type of series: functional. Put shortly:
(§1)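 Mutant HIV-1 spread was assayed in MT-4 human T-lymphoid cells kept in RPMI 1640 with 10% FBS. CIC95 is the concentration that inhibits viral spread by >95%. Values are geometric means of two determinations, or mean with standard deviation where n > 3. Cytotoxicity was checked up to an assay limit of 8.3 µM.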

The subject of series [6] is Human immunodeficiency virus 1. Nature of the series: Antiviral activity against HIV1 with reverse transcriptase Y181C mutant infected in human MT4 cells after 72 hrs in presence of 10% fetal bovine serum. Type of series: functional. Conditions: Human immunodeficiency virus 1, MT4, 72 h; read-out: CIC95. The procedure, abridged: as §1
For series [7], the system named is Human immunodeficiency virus 1. Nature of the series: Antiviral activity against wild type HIV1 infected in human MT4 cells after 72 hrs in presence of 50% normal human serum. Type of series: functional. Conditions: Human immunodeficiency virus 1, MT4, 72 h; read-out: CIC95. The procedure, abridged:
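MT-4 human T-lymphoid cells in RPMI 1640 with 50% NHS. CIC95 is the concentration that inhibits viral spread by >95%. Values are either geometric means of two determinations or given with standard deviations for n > 3 or n > 50.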

Series [8] can be described thus: Half life in Sprague-Dawley rat at 10 mg/kg, po and 2 mg/kg, iv. Type of series: ADME, organism-based. To be noted: in vivo.
Series [9] is described as follows: Clearance in Sprague-Dawley rat at 10 mg/kg, po and 2 mg/kg, iv. Conditions: in vivo. The format is ADME, organism-based.
Series [10] is described as follows: AUC in Sprague-Dawley rat at 10 mg/kg, po. The format is ADME, organism-based. Conditions: plasma. Also noted: dose 10 mg/kg, route oral.
A short description of series [11]: Volume of distribution in Sprague-Dawley rat at 10 mg/kg, po and 2 mg/kg, iv. To be noted: in vivo. Type of series: ADME, organism-based.
A short description of series [12]: Oral bioavailability in Sprague-Dawley rat at 10 mg/kg. Type of series: ADME, organism-based. Conditions: in vivo.
Series [13] in a line: Half life in Beagle dog at 2 mg/kg, po and 0.25 mg/kg, iv. The format is ADME, organism-based, Canis lupus familiaris. To be noted: in vivo. Put shortly: (§2)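 Two beagle dogs, averaged. Oral dose 2 mpk in Imwitor/Tween; intravenous dose 0.25 mpk in DMSO.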
Series [14] can be described thus: Clearance in Beagle dog at 2 mg/kg, po and 0.25 mg/kg, iv. To be noted: in vivo. The format is ADME, organism-based, Canis lupus familiaris. Put shortly:
as §2

Series [15] can be described thus: AUC in Beagle dog at 2 mg/kg, po. Type of series: ADME, organism-based, Canis lupus familiaris. Set-up: dose 2 mg/kg, route oral. Conditions: plasma. The procedure, abridged:
as §2

Series [16] in a line: Volume of distribution in Beagle dog at 2 mg/kg, po and 0.25 mg/kg, iv. Type of series: ADME, organism-based, Canis lupus familiaris. Conditions: in vivo. Put shortly:
as §2

Series [17] in a line: Oral bioavailability in Beagle dog at 2 mg/kg. Type of series: ADME, organism-based, Canis lupus familiaris. Conditions: in vivo. The procedure, abridged: as §2
Series [18] in a line: Half life in rhesus monkey at 10 mg/kg, po and 1 mg/kg, iv. Type of series: ADME, organism-based, Macaca mulatta. Conditions: in vivo. The procedure, abridged: (§3)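 Two rhesus macaques, averaged. Oral dose 10 mpk in Imwitor/Tween; intravenous dose 1 mpk in DMSO.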
Series [19] can be described thus: Clearance in rhesus monkey at 10 mg/kg, po and 1 mg/kg, iv. The format is ADME, organism-based, Macaca mulatta. Conditions: in vivo. Put shortly: as §3
A short description of series [20]: AUC in rhesus monkey at 10 mg/kg, po. The format is ADME, organism-based, Macaca mulatta. Set-up: dose 10 mg/kg, route oral. Conditions: plasma.
The nature of series [21]: Volume of distribution in rhesus monkey at 10 mg/kg, po and 1 mg/kg, iv. The format is ADME, organism-based, Macaca mulatta. Conditions: in vivo. Put shortly: as §3
Series [22] in a line: Oral bioavailability in rhesus monkey at 10 mg/kg. The format is ADME, organism-based, Macaca mulatta. To be noted: in vivo.
The nature of series [23]: Solubility at pH 7. The format is physicochemical. Conditions: buffer.
A short description of series [24]: Solubility at pH 2. Type of series: physicochemical. Conditions: buffer.
In series [25] the test system is Human immunodeficiency virus 1. Nature of the series: Antiviral activity against wild type HIV1 in presence of 40% normal human serum. Type of series: functional, organism-based. The procedure, abridged: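 Monogram Bioscience PhenoScreen cell-culture assay run with 40% NHS. […] Value is the geometric mean of n = 2.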
The test system of series [26] is Human immunodeficiency virus 1. Nature of the series: Antiviral activity against HIV1 with reverse transcriptase G190A mutant in presence of 40% normal human serum. Type of series: functional, organism-based.
The subject of series [27] is Human immunodeficiency virus 1. Nature of the series: Antiviral activity against HIV1 with reverse transcriptase G190S mutant in presence of 40% normal human serum. Type of series: functional, organism-based.
Series [28] concerns Human immunodeficiency virus 1. The series can be described thus: Antiviral activity against HIV1 with reverse transcriptase L100I mutant in presence of 40% normal human serum. The format is functional, organism-based.
For series [29], the system named is Human immunodeficiency virus 1. Nature of the series: Antiviral activity against HIV1 with reverse transcriptase K103N mutant in presence of 40% normal human serum. Type of series: functional, organism-based.
Series [30] concerns Human immunodeficiency virus 1. Nature of the series: Antiviral activity against HIV1 with reverse transcriptase Y181C mutant in presence of 40% normal human serum. Type of series: functional, organism-based.
Series [31] concerns Human immunodeficiency virus 1. The series can be described thus: Antiviral activity against HIV1 with reverse transcriptase Y188L mutant in presence of 40% normal human serum. Type of series: functional, organism-based.
Series [32] relates to Human immunodeficiency virus 1. Nature of the series: Antiviral activity against HIV1 with reverse transcriptase K101E/G190A mutant in presence of 40% normal human serum. The format is functional, organism-based.
The test system of series [33] is Human immunodeficiency virus 1. The series can be described thus: Antiviral activity against HIV1 with reverse transcriptase K103N/G190A mutant in presence of 40% normal human serum. Type of series: functional, organism-based.
For series [34], the system named is Human immunodeficiency virus 1. The series can be described thus: Antiviral activity against HIV1 with reverse transcriptase K103N/P225H mutant in presence of 40% normal human serum. The format is functional, organism-based.
Series [35] deals with Human immunodeficiency virus 1. Nature of the series: Antiviral activity against HIV1 with reverse transcriptase K103N/V179E mutant in presence of 40% normal human serum. The format is functional, organism-based.
The test system of series [36] is Human immunodeficiency virus 1. Nature of the series: Antiviral activity against HIV1 with reverse transcriptase K103N/Y181C mutant in presence of 40% normal human serum. Type of series: functional, organism-based.
The test system of series [37] is Human immunodeficiency virus 1. The series can be described thus: Antiviral activity against HIV1 with reverse transcriptase Y181C/G190A mutant in presence of 40% normal human serum. Type of series: functional, organism-based.

The IC50 is the midpoint of a concentration-inhibition curve. The half-life is the time in which the quantity being followed falls by half. The term AUC denotes the area under the concentration-time curve, a measure of exposure. What is called bioavailability is the share of a dose that reaches the circulation, judged against a reference dose that is usually intravenous. What is called solubility is the dissolved amount per volume that the medium holds.

Consider `N#Cc1cc(Cl)cc(Oc2cc(OCc3n[nH]c4ncccc34)ccc2Cl)c1`, for which the IC50 in series [1] was determined as 0.4 nM; in series [2], 0.5 nM; in series [3], 0.2 nM; in series [25], 1.5 nM; in series [26] it was 1.8 nM; in series [27], 6.8 nM. Further, the IC50 in series [28] came out at 1.1 nM; in series [29], 2.5 nM; in series [30], 4.1 nM; in series [31] it was 900 nM; in series [32] it was 4.8 nM; in series [33], 4 nM. Also, the IC50 in [34] is 4.8 nM; in [35], 6 nM; in series [36], 34.1 nM; in series [37], 17.1 nM. The IC95 in [4] is 10.3 nM; in series [5] it was 14.6 nM; in series [6] it was 22 nM; in series [7], 34 nM. In addition, the figures for the half-life in [8], in series [13] and in series [18] were 4.1 h, 11.8 h and 8.2 h, respectively. The clearance in [9] is 28 mL/min/kg; in series [14], 8.9 mL/min/kg; in series [19], 19 mL/min/kg. In addition, the AUC is 9.5 µM·h in series [10], 1.6 µM·h in series [15] and 0.3 µM·h in series [20]. The Vd in series [11] amounted to 5.3 L/kg; in series [16] it was 2.6 L/kg; in [21], 4.4 L/kg. The bioavailability in series [12] is 58%; in [17] it was 17%; in [22], 3%. The values for the solubility in series [23] and in [24] were 0.1 µg/mL (≈ 0.243 µM) and less than 0.1 µg/mL, respectively.
Turning to `N#Cc1cc(Cl)cc(Oc2cc(OCc3n[nH]c4ccccc34)ccc2Cl)c1`, the IC95 in series [4] worked out at 22.6 nM; in series [5] it was 33 nM; in [6] it was 102 nM; in series [7], 114 nM.
